Drawing on ChEMBL document CHEMBL1140988 (Eur J Med Chem, 2008), this text covers Activity and Ki for 34 compounds.

Structures are written as SMILES.

What is called Ki is a measure of affinity in units of concentration, obtained from inhibition or displacement. Read a low Ki as higher affinity.

T1 sequence (P21554 whole entry): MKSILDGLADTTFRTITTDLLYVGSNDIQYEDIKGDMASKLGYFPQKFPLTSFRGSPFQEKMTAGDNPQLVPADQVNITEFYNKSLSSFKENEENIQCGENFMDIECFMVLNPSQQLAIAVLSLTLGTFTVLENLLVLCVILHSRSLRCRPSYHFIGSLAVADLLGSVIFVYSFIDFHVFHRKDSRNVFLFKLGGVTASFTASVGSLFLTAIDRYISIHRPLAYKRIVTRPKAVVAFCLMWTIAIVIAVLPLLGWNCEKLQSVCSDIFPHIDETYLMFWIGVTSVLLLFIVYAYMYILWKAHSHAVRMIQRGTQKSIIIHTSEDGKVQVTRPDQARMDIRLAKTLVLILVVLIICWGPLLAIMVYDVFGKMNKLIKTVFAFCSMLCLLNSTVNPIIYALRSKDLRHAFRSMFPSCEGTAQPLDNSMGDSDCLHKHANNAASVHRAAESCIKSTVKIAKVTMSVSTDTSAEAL

In one assay the target is T1, Cannabinoid receptor 1 (Homo sapiens, UniProt P21554). Kind of assay: Displacement of [3H]CP-55940 from human CB1 receptor expressed in CHO cells at 10 uM. It is filed as cell-based. In outline:
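Competitive binding on membranes of CHO cells expressing human CB1, run by an outside contract lab. Radioligand was [3H]-CP 55940 at 0.5 nM and test compound was at 10 μM. Non-specific binding was set with an excess of unlabelled ligand. Values are % of control specific binding (displacement), n = 2.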
As for `O=C(NC1CCCCC1)c1cnn(-c2ccc(Cl)cc2Cl)c1-c1ccc(F)cc1`, the Activity amounted to 69%.

Take `O=C(NC12CC3CC(CC(C3)C1)C2)c1cnn(-c2ccc(Cl)cc2Cl)c1-c1ccc(I)cc1`: the Activity is 76%.

Turning to `O=C(NC1CC1)c1cnn(-c2ccc(Cl)cc2Cl)c1-c1ccc(F)cc1`, the Activity was found to be 62%.

For the compound `O=C(NN1CC2CCCC2C1)c1cnn(-c2ccc(Cl)cc2Cl)c1-c1ccc(Cl)cc1` (centres undefined), the Activity is 86%.

For `O=C(NN1CCCCC1)c1cnn(-c2ccc(Cl)cc2Cl)c1-c1ccc(I)cc1`, the Activity is 94%.

Consider `O=C(NN1CCCCC1)c1cnn(-c2ccc(Cl)cc2Cl)c1-c1ccc(F)cc1`, for which the Activity was determined as 43%.

Take `CN1CCN(NC(=O)c2cnn(-c3ccc(Cl)cc3Cl)c2-c2ccc(I)cc2)CC1`: the Activity was 78%.

For the compound `COc1ccc(-c2c(C(=O)NN3CCCCC3)cnn2-c2ccc(Cl)cc2Cl)cc1`, the Activity came out at 58%.

As to `O=C(NN1CCOCC1)c1cnn(-c2ccc(Cl)cc2Cl)c1-c1ccc(Cl)cc1`, the Activity came to 65%.

Consider `O=C(NC1CCCCC1)c1cnn(-c2ccc(Cl)cc2Cl)c1-c1ccc(I)cc1`, for which the Activity stood at 64%.

With `O=C(c1cnn(-c2ccc(Cl)cc2Cl)c1-c1ccc(Cl)cc1)N1CCCCC1`, the Activity was 59%.

For the compound `O=C(NC1CCCCC1)c1cnn(-c2ccc(Cl)cc2Cl)c1-c1ccc(Br)cc1`, the Activity amounted to 81%.

With `O=C(c1cnn(-c2ccc(Cl)cc2Cl)c1-c1ccc(Cl)cc1)N1CCCC1`, the Activity was 49%.

Take `O=C(NC1CCCCCC1)c1cnn(-c2ccc(Cl)cc2Cl)c1-c1ccc(Cl)cc1`: the Activity is 78%.

Regarding `O=C(NN1CCCCC1)c1cnn(-c2ccc(Cl)cc2Cl)c1-c1ccc(Cl)cc1`, the Activity was found to be 79%.

As to `O=C(NC1CCCC1)c1cnn(-c2ccc(Cl)cc2Cl)c1-c1ccc(Cl)cc1`, the Activity was determined as 82%.

As for `CN1CCN(NC(=O)c2cnn(-c3ccc(Cl)cc3Cl)c2-c2ccc(Cl)cc2)CC1`, the Activity is 61%.

On to `O=C(NC1CCCCCC1)c1cnn(-c2ccc(Cl)cc2Cl)c1-c1ccc(Br)cc1`, for which the Activity amounted to 88%.

Regarding `COc1ccc(-c2c(C(=O)NC3CCCCC3)cnn2-c2ccc(Cl)cc2Cl)cc1`, the Activity came out at 64%.

Regarding `O=C(NC1CC1)c1cnn(-c2ccc(Cl)cc2Cl)c1-c1ccc(Cl)cc1`, the Activity turned out to be 87%.

Consider `CN1CCN(NC(=O)c2cnn(-c3ccc(Cl)cc3Cl)c2-c2ccc(Br)cc2)CC1`, for which the Activity stood at 67%.

For the compound `O=C(NC12CC3CC(CC(C3)C1)C2)c1cnn(-c2ccc(Cl)cc2Cl)c1-c1ccc(Cl)cc1`, the Activity is 72%.

As to `O=C(NC1CC1)c1cnn(-c2ccc(Cl)cc2Cl)c1-c1ccc(I)cc1`, the Activity amounted to 91%.

As to `O=C(NC1CC1)c1cnn(-c2ccc(Cl)cc2Cl)c1-c1ccc(Br)cc1`, the Activity came to 84%.

Turning to `O=C(NC1CCCCCC1)c1cnn(-c2ccc(Cl)cc2Cl)c1-c1ccc(I)cc1`, the Activity worked out at 90%.

Consider `O=C(NN1CCCCC1)c1cnn(-c2ccc(Cl)cc2Cl)c1-c1ccc(Br)cc1`, for which the Activity turned out to be 74%.

In the case of `Cc1ccc(-c2c(C(=O)NN3CCCCC3)cnn2-c2ccc(Cl)cc2Cl)cc1`, the Activity is 29%.

For the compound `Cc1ccc(-c2c(C(=O)NC3CCCCC3)cnn2-c2ccc(Cl)cc2Cl)cc1`, the Activity is 48%.

For the compound `O=C(c1cnn(-c2ccc(Cl)cc2Cl)c1-c1ccc(Cl)cc1)N1CCc2ccccc2C1`, the Activity was found to be 58%.

For `O=C(NN1CCOCC1)c1cnn(-c2ccc(Cl)cc2Cl)c1-c1ccc(F)cc1`, the Activity is 30%.

Consider `O=C(NC1CCCCCCC1)c1cnn(-c2ccc(Cl)cc2Cl)c1-c1ccc(Cl)cc1`, for which the Activity was determined as 84%.

With `O=C(NCCN1CCCCC1)c1cnn(-c2ccc(Cl)cc2Cl)c1-c1ccc(Cl)cc1`, the Activity was 39%.

As for `O=C(NC1CCCCC1)c1cnn(-c2ccc(Cl)cc2Cl)c1-c1ccc(Cl)cc1`, the Activity is 68%.

As to `O=C(NN1CCCCCC1)c1cnn(-c2ccc(Cl)cc2Cl)c1-c1ccc(Cl)cc1`, the Activity was 75%.

A further assay addresses T1, Cannabinoid receptor 1. Kind of assay: biochemical. The format is cell-based, CHO.
For `O=C(NN1CCCCC1)c1cnn(-c2ccc(Cl)cc2Cl)c1-c1ccc(I)cc1`, the affinity corresponds to a Ki of 1300 nM.

`CN1CCN(NC(=O)c2cnn(-c3ccc(Cl)cc3Cl)c2-c2ccc(Cl)cc2)CC1` registered a Ki of 16000 nM.

With `O=C(NC1CCCCCC1)c1cnn(-c2ccc(Cl)cc2Cl)c1-c1ccc(Br)cc1`, the inhibition constant Ki was 1100 nM.

The compound `O=C(NC1CC1)c1cnn(-c2ccc(Cl)cc2Cl)c1-c1ccc(Cl)cc1` came in with an inhibition constant (Ki) of 850 nM.

Take `CN1CCN(NC(=O)c2cnn(-c3ccc(Cl)cc3Cl)c2-c2ccc(Br)cc2)CC1`: the Ki amounted to 2600 nM.

The compound `O=C(NC1CC1)c1cnn(-c2ccc(Cl)cc2Cl)c1-c1ccc(I)cc1` showed an inhibitory constant (Ki) of 210 nM.

`O=C(NC1CC1)c1cnn(-c2ccc(Cl)cc2Cl)c1-c1ccc(Br)cc1`: affinity was put at a Ki of 1000 nM.

Regarding `O=C(NC1CCCCCC1)c1cnn(-c2ccc(Cl)cc2Cl)c1-c1ccc(I)cc1`, affinity was put at a Ki of 1100 nM.

In a further assay the target is T2, Cannabinoid receptor 2 (Homo sapiens, UniProt P34972). Kind of assay: Displacement of [3H]WIN-55212-2 from human CB2 receptor expressed in CHO cells at 10 uM. It is filed as cell-based. An outline of the steps: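 Human CB2 expressed in CHO cell membranes, competitive binding run by an outside contract lab. [3H]-WIN 55212-2 at 0.8 nM was displaced by test compound at 10 μM. Specific binding is total minus non-specific, the latter measured with excess unlabelled ligand. Reported as % displacement of control specific binding, n = 2.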
T2 sequence (P34972 whole entry): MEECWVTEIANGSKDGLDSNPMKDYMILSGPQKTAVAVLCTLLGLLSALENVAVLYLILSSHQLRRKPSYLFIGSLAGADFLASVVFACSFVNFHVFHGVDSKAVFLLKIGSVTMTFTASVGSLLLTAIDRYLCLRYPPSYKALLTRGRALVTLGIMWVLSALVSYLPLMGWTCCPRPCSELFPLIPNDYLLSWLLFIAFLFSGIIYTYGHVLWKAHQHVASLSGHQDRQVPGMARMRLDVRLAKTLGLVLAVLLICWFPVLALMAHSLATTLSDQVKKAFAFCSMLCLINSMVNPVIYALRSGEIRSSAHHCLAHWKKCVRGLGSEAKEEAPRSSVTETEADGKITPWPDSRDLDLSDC
A general note: In a radioligand displacement assay an active substance lowers the binding of a labelled ligand.
As to `O=C(NC1CCCCC1)c1cnn(-c2ccc(Cl)cc2Cl)c1-c1ccc(F)cc1`, the Activity was 18%.

For the compound `O=C(NC12CC3CC(CC(C3)C1)C2)c1cnn(-c2ccc(Cl)cc2Cl)c1-c1ccc(I)cc1`, the Activity is 44%.

Regarding `O=C(NC1CC1)c1cnn(-c2ccc(Cl)cc2Cl)c1-c1ccc(F)cc1`, the Activity was 7%.

As for `O=C(NN1CC2CCCC2C1)c1cnn(-c2ccc(Cl)cc2Cl)c1-c1ccc(Cl)cc1` (centres undefined), the Activity is 56%.

As to `O=C(NN1CCCCC1)c1cnn(-c2ccc(Cl)cc2Cl)c1-c1ccc(I)cc1`, the Activity worked out at 84%.

Turning to `O=C(NN1CCCCC1)c1cnn(-c2ccc(Cl)cc2Cl)c1-c1ccc(F)cc1`, the Activity was 7%.

With `CN1CCN(NC(=O)c2cnn(-c3ccc(Cl)cc3Cl)c2-c2ccc(I)cc2)CC1`, the Activity was 42%.

Turning to `COc1ccc(-c2c(C(=O)NN3CCCCC3)cnn2-c2ccc(Cl)cc2Cl)cc1`, the Activity was determined as 70%.

For `O=C(NN1CCOCC1)c1cnn(-c2ccc(Cl)cc2Cl)c1-c1ccc(Cl)cc1`, the Activity amounted to 12%.

In the case of `O=C(NC1CCCCC1)c1cnn(-c2ccc(Cl)cc2Cl)c1-c1ccc(I)cc1`, the Activity is 59%.

In the case of `O=C(c1cnn(-c2ccc(Cl)cc2Cl)c1-c1ccc(Cl)cc1)N1CCCCC1`, the Activity was found to be 45%.

With `O=C(NC1CCCCC1)c1cnn(-c2ccc(Cl)cc2Cl)c1-c1ccc(Br)cc1`, the Activity was determined as 44%.

Take `O=C(c1cnn(-c2ccc(Cl)cc2Cl)c1-c1ccc(Cl)cc1)N1CCCC1`: the Activity amounted to 43%.

`O=C(NC1CCCCCC1)c1cnn(-c2ccc(Cl)cc2Cl)c1-c1ccc(Cl)cc1`: the Activity came out at 50%.

Consider `O=C(NN1CCCCC1)c1cnn(-c2ccc(Cl)cc2Cl)c1-c1ccc(Cl)cc1`, for which the Activity turned out to be 37%.

Take `O=C(NC1CCCC1)c1cnn(-c2ccc(Cl)cc2Cl)c1-c1ccc(Cl)cc1`: the Activity was 61%.

With `CN1CCN(NC(=O)c2cnn(-c3ccc(Cl)cc3Cl)c2-c2ccc(Cl)cc2)CC1`, the Activity was -23%.

On to `O=C(NC1CCCCCC1)c1cnn(-c2ccc(Cl)cc2Cl)c1-c1ccc(Br)cc1`, for which the Activity amounted to 60%.

Turning to `COc1ccc(-c2c(C(=O)NC3CCCCC3)cnn2-c2ccc(Cl)cc2Cl)cc1`, the Activity worked out at 76%.

For `O=C(NC1CC1)c1cnn(-c2ccc(Cl)cc2Cl)c1-c1ccc(Cl)cc1`, the Activity stood at 30%.

Consider `CN1CCN(NC(=O)c2cnn(-c3ccc(Cl)cc3Cl)c2-c2ccc(Br)cc2)CC1`, for which the Activity is -12%.

On to `O=C(NC12CC3CC(CC(C3)C1)C2)c1cnn(-c2ccc(Cl)cc2Cl)c1-c1ccc(Cl)cc1`, for which the Activity stood at 22%.

For `O=C(NC1CC1)c1cnn(-c2ccc(Cl)cc2Cl)c1-c1ccc(I)cc1`, the Activity came out at 60%.

In the case of `O=C(NC1CC1)c1cnn(-c2ccc(Cl)cc2Cl)c1-c1ccc(Br)cc1`, the Activity is 43%.

Consider `O=C(NC1CCCCCC1)c1cnn(-c2ccc(Cl)cc2Cl)c1-c1ccc(I)cc1`, for which the Activity was found to be 61%.

Turning to `O=C(NN1CCCCC1)c1cnn(-c2ccc(Cl)cc2Cl)c1-c1ccc(Br)cc1`, the Activity was 55%.

Regarding `Cc1ccc(-c2c(C(=O)NN3CCCCC3)cnn2-c2ccc(Cl)cc2Cl)cc1`, the Activity worked out at 27%.

Take `Cc1ccc(-c2c(C(=O)NC3CCCCC3)cnn2-c2ccc(Cl)cc2Cl)cc1`: the Activity was 46%.

In the case of `O=C(c1cnn(-c2ccc(Cl)cc2Cl)c1-c1ccc(Cl)cc1)N1CCc2ccccc2C1`, the Activity is 69%.

Regarding `O=C(NN1CCOCC1)c1cnn(-c2ccc(Cl)cc2Cl)c1-c1ccc(F)cc1`, the Activity is -9%.

`O=C(NC1CCCCCCC1)c1cnn(-c2ccc(Cl)cc2Cl)c1-c1ccc(Cl)cc1`: the Activity is 44%.

As to `O=C(NCCN1CCCCC1)c1cnn(-c2ccc(Cl)cc2Cl)c1-c1ccc(Cl)cc1`, the Activity worked out at 14%.

As for `O=C(NC1CCCCC1)c1cnn(-c2ccc(Cl)cc2Cl)c1-c1ccc(Cl)cc1`, the Activity came to 52%.

Turning to `O=C(NN1CCCCCC1)c1cnn(-c2ccc(Cl)cc2Cl)c1-c1ccc(Cl)cc1`, the Activity stood at 64%.

A further assay addresses T2, Cannabinoid receptor 2. Kind of assay: Displacement of [3H]WIN-55212-2 from human CB2 receptor expressed in CHO cells. It is filed as cell-based. In outline: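 Non-specific binding was defined with excess unlabelled ligand. Ki was derived from IC50 by the Cheng-Prusoff equation, Ki = IC50/(1 + L/KD), using radioligand concentration and KD.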
`O=C(NN1CCCCC1)c1cnn(-c2ccc(Cl)cc2Cl)c1-c1ccc(I)cc1` registered a Ki of 1900 nM.

On to `O=C(NC1CC1)c1cnn(-c2ccc(Cl)cc2Cl)c1-c1ccc(Cl)cc1`, for which the Ki was found to be 21000 nM.

`CN1CCN(NC(=O)c2cnn(-c3ccc(Cl)cc3Cl)c2-c2ccc(Br)cc2)CC1` yielded a Ki of 30000 nM.
